ChEMBL document CHEMBL3867450, “Synthesis of Natural Acylphloroglucinol-Based Antifungal Compounds against Cryptococcus Species” (J Nat Prod, 2016)
≈ marks a conversion by molar mass, not a printed value. Calls of active or inactive are those of the source. The calls are words filed in the database; no cut-off is given here.

Legend:
[1] = Antifungal activity against Cryptococcus neoformans ATCC 90113 assessed as growth inhibition at 20 ug/ml measured after 72 hrs by CLSI method; assay type: functional
Summary of the method: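 Primary screen against C. neoformans ATCC 90113 by a modified CLSI method at 20 μg/mL. Growth inhibition above 50% at this concentration was scored as active and taken to further testing.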

[2] = Cytotoxicity against African green monkey Vero cells assessed as reduction in viable cells measured after 48 hrs by neutral red dye-based method; assay type: toxicity, cell-based; conditions: African green monkey (Chlorocebus sabaeus)
Summary of the method: (§1)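 Vero (African green monkey kidney […]) and LLC-PK1 (pig kidney epithelial) cells were scored for viability by neutral red uptake. The top test concentration was 50 μg/mL. IC50 is the concentration causing 50% growth inhibition of the mammalian cells.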

[3] = Cytotoxicity against pig LLC-PK1 cells assessed as reduction in viable cells measured after 48 hrs by neutral red dye-based method; assay type: toxicity, cell-based; conditions: pig (Sus scrofa); summary of the method: as §1
[4] = test system: Cryptococcus bacillisporus; assay: Antifungal activity against Cryptococcus gattii ATCC 32609 assessed as growth inhibition at 20 ug/ml measured after 72 hrs by CLSI method; assay type: functional; conditions: ATCC 32609, 72 h, read-out: GI
Cryptococcus neoformans [5] = assay: Antifungal activity against Cryptococcus neoformans ATCC 90113 assessed as growth inhibition at 20 ug/ml measured after 72 hrs by CLSI method; conditions: read-out: GI
Staphylococcus aureus = assay: Antibacterial activity against Staphylococcus aureus ATCC 29213 by CLSI method; assay type: functional
[6] = Selectivity index, ratio of IC50 for pig LLC-PK1 cells to MIC for Cryptococcus neoformans ATCC 90113; assay type: toxicity, cell-based; conditions: read-out: Selectivity Index
Summary of the method: (§2)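 Selectivity index is the mammalian-cell IC50 (neutral red assay, Vero or LLC-PK1) divided by the MIC against C. neoformans ATCC 90113 (modified CLSI method).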

[7] = Antifungal activity against Cryptococcus neoformans ATCC 90113 assessed as growth inhibition measured after 72 hrs by CLSI method; assay type: functional
Summary of the method: (§3)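 Susceptibility testing by a modified CLSI (formerly NCCLS) method against C. neoformans ATCC 90113, C. neoformans H99 (from Duke University) or C. gattii ATCC 32609. The top test concentration was 20 μg/mL. MIC is the lowest concentration allowing no detectable growth. IC50 is the concentration giving 50% growth inhibition.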

[8] = Selectivity index, ratio of IC50 for African green monkey Vero cells to MIC for Cryptococcus neoformans ATCC 90113; assay type: toxicity, cell-based; conditions: read-out: Selectivity Index; summary of the method: as §2
[9] = test system: Cryptococcus bacillisporus; assay: Antifungal activity against Cryptococcus gattii ATCC 32609 assessed as growth inhibition measured after 72 hrs by CLSI method; assay type: functional; conditions: ATCC 32609, 72 h; summary of the method: as §3
Cryptococcus neoformans [10] = assay: Antifungal activity against Cryptococcus neoformans H99 assessed as growth inhibition measured after 72 hrs by CLSI method; assay type: functional; conditions: var grubii H99 ; summary of the method: as §3

SMILES	growth inhibition (GI) [1]	IC50 at 48 h [2]	IC50 at 48 h [3]	inhibition of growth at 20 µg/mL [4]	inhibition of growth at 20 µg/mL (Cryptococcus neoformans [5])	MIC (Staphylococcus aureus)	selectivity ratio [6]	MIC [7]	selectivity ratio [8]	MIC [9]	MIC (Cryptococcus neoformans [10])	Activity (Staphylococcus aureus)
CC(C)C(=O)c1c(O)cc(OCc2ccc(C(C)C)cc2)cc1O	< 50%	–	–	–	–	–	–	–	–	–	–	–
COc1cccc2c1C(=O)c1c(O)c3c(c(O)c1C2=O)C[C@@](O)(C(=O)CO)C[C@@H]3O[C@H]1C[C@H](N)[C@H](O)[C@H](C)O1 [DOXORUBICIN]	–	> 10 µg/mL	1.3 µg/mL (≈ 2.39 µM)	–	–	–	–	–	–	–	–	–
COc1cc(C(=O)c2c(O)cc(O)c(C(=O)C(C)C)c2O)cc(OC)c1OC	< 50%	–	–	< 50%	< 50%	–	–	–	–	–	–	–
CC(C)C(=O)c1c(O)cc(O)c(C(=O)C(C)C)c1O	> 50%	11.5 µg/mL (≈ 43.2 µM)	17.5 µg/mL (≈ 65.7 µM)	–	–	1.3 µg/mL (≈ 4.88 µM)	7	2.5 µg/mL (≈ 9.39 µM)	4.6	2.1 µg/mL (≈ 7.89 µM)	3.3 µg/mL (≈ 12.4 µM)	–
C=CCc1c(O)cc(O)c(C(=O)C(C)C)c1O	< 50%	–	–	< 50%	< 50%	–	–	–	–	–	–	–
CC(C)C(=O)c1c(O)cc(O)c(CC#N)c1O	< 50%	–	–	< 50%	< 50%	–	–	–	–	–	–	–
CCOC(=O)COc1cc(O)c(C(=O)C(C)C)c(O)c1	< 50%	–	–	–	–	–	–	–	–	–	–	–
CCCC(=O)c1c(O)cc(O)c(CC=C(C)C)c1O	> 50%	16.3 µg/mL (≈ 61.7 µM)	28 µg/mL (≈ 106 µM)	–	–	–	8.5	3.3 µg/mL (≈ 12.5 µM)	4.9	5 µg/mL (≈ 18.9 µM)	8.3 µg/mL (≈ 31.4 µM)	–
CC(C)C(=O)c1c(O)cc(O)cc1O	< 50%	–	–	–	–	–	–	–	–	–	–	–
CC(C)=CCc1c(O)cc(O)c(C(=O)C(C)(C)C)c1O	< 50%	–	–	–	–	–	–	–	–	–	–	–
CC(C)=CCc1c(O)cc(O)c(C(=O)C(C)C)c1O	> 50%	18 µg/mL (≈ 68.1 µM)	31 µg/mL (≈ 117 µM)	–	–	–	6.2	5 µg/mL (≈ 18.9 µM)	3.6	5 µg/mL (≈ 18.9 µM)	8.3 µg/mL (≈ 31.4 µM)	–
CC(C)C(=O)c1c(O)cc(OCc2c(F)cccc2Cl)cc1O	< 50%	–	–	–	–	–	–	–	–	–	–	–
COc1ccc(C(=O)c2c(O)cc(O)c(C(=O)C(C)C)c2O)cc1	> 50%	10.5 µg/mL (≈ 31.8 µM)	24.8 µg/mL (≈ 75.1 µM)	–	–	–	1.9	13.3 µg/mL (≈ 40.3 µM)	0.8	8.3 µg/mL (≈ 25.1 µM)	10 µg/mL (≈ 30.3 µM)	–
CC(C)C(=O)c1c(O)cc(O)c(Cc2ccc(C(C)C)cc2)c1O	> 50%	> 50 µg/mL	> 50 µg/mL	–	–	10 µg/mL (≈ 30.4 µM)	> 33.3	1.5 µg/mL (≈ 4.57 µM)	> 33.3	2.1 µg/mL (≈ 6.39 µM)	2.1 µg/mL (≈ 6.39 µM)	–
CC(C)=CCC/C(C)=C/CC/C(C)=C/Cc1c(O)cc(O)c(C(=O)C(C)C)c1O	> 50%	25 µg/mL (≈ 62.4 µM)	27 µg/mL (≈ 67.4 µM)	–	–	–	3.6	7.5 µg/mL (≈ 18.7 µM)	3.3	7.5 µg/mL (≈ 18.7 µM)	5 µg/mL (≈ 12.5 µM)	–
C#CCc1c(O)cc(O)c(C(=O)C(C)C)c1O	< 50%	–	–	< 50%	< 50%	–	–	–	–	–	–	–
CC(C)C(=O)c1c(O)cc(O)cc1OCc1c(F)cccc1Cl	> 50%	> 50 µg/mL	> 50 µg/mL	–	–	–	> 10	5 µg/mL (≈ 14.8 µM)	> 10	5 µg/mL (≈ 14.8 µM)	8.3 µg/mL (≈ 24.5 µM)	Active
CC(C)C(=O)c1c(O)cc(O)c(Cc2c(Cl)cccc2Cl)c1O	> 50%	27.5 µg/mL (≈ 77.4 µM)	29.5 µg/mL (≈ 83 µM)	–	–	–	29.5	1 µg/mL (≈ 2.82 µM)	27.5	2.1 µg/mL (≈ 5.91 µM)	4.2 µg/mL (≈ 11.8 µM)	–

SMILES	growth inhibition (GI) [1]	IC50 at 48 h [2]	IC50 at 48 h [3]	inhibition of growth at 20 µg/mL [4]	inhibition of growth at 20 µg/mL (Cryptococcus neoformans [5])	MIC (Staphylococcus aureus)	selectivity ratio [6]	MIC [7]	selectivity ratio [8]	MIC [9]	MIC (Cryptococcus neoformans [10])	Activity (Staphylococcus aureus)
CC(C)C(=O)c1c(O)cc(O)c(C(=O)c2ccc(F)cc2)c1O	> 50%	13.5 µg/mL (≈ 42.4 µM)	27.5 µg/mL (≈ 86.4 µM)	–	–	–	3.3	8.3 µg/mL (≈ 26.1 µM)	1.6	6.7 µg/mL (≈ 21 µM)	11.7 µg/mL (≈ 36.8 µM)	–
C[C@@H]1[C@H](O)[C@@H](C)/C=C/C=C/C=C/C=C/C=C/C=C/C=C/[C@H](O[C@@H]2O[C@H](C)[C@@H](O)[C@H](N)[C@@H]2O)C[C@@H]2O[C@](O)(C[C@@H](O)C[C@@H](O)[C@H](O)CC[C@@H](O)C[C@@H](O)CC(=O)O[C@H]1C)C[C@H](O)[C@H]2C(=O)O [AMPHOTERICIN B]	–	–	–	–	–	–	–	0.4 µg/mL (≈ 0.433 µM)	–	0.3 µg/mL (≈ 0.325 µM)	0.3 µg/mL (≈ 0.325 µM)	–
CC(C)C(=O)c1c(O)cc(O)c(Cc2c(F)cccc2Cl)c1O	> 50%	28 µg/mL (≈ 82.7 µM)	26.3 µg/mL (≈ 77.6 µM)	–	–	–	15.5	1.7 µg/mL (≈ 5.02 µM)	16.5	4.2 µg/mL (≈ 12.4 µM)	6.7 µg/mL (≈ 19.8 µM)	–
CC(C)C(=O)c1c(O)cc(O)cc1OCC(=O)NC(C)(C)C	< 50%	–	–	–	–	–	–	–	–	–	–	–
CCOC(=O)Cc1c(O)cc(O)c(C(=O)C(C)C)c1O	< 50%	–	–	< 50%	< 50%	–	–	–	–	–	–	–
CC(C)(C)C(=O)c1c(O)cc(O)cc1O	< 50%	–	–	–	–	–	–	–	–	–	–	–
CC(C)=CCC/C(C)=C/Cc1c(O)cc(O)c(C(=O)C(C)C)c1O	> 50%	22.5 µg/mL (≈ 67.7 µM)	24.5 µg/mL (≈ 73.7 µM)	–	–	–	14.4	1.7 µg/mL (≈ 5.11 µM)	13.2	1 µg/mL (≈ 3.01 µM)	1.7 µg/mL (≈ 5.11 µM)	–
CC(C)C(=O)c1c(O)cc(OCC(=O)NC(C)(C)C)cc1O	< 50%	–	–	–	–	–	–	–	–	–	–	–
CC(C)C(=O)c1c(O)cc(O)c(Cc2ccc([N+](=O)[O-])cc2)c1O	> 50%	18 µg/mL (≈ 54.3 µM)	28 µg/mL (≈ 84.5 µM)	–	–	–	4.2	6.7 µg/mL (≈ 20.2 µM)	2.7	5 µg/mL (≈ 15.1 µM)	10 µg/mL (≈ 30.2 µM)	–
CCOC(=O)COc1cc(O)cc(O)c1C(=O)C(C)C	< 50%	–	–	–	–	–	–	–	–	–	–	–
CC(C)C(=O)c1c(O)cc(O)cc1OCc1c(Cl)cccc1Cl	> 50%	32.5 µg/mL (≈ 91.5 µM)	34.5 µg/mL (≈ 97.1 µM)	–	–	–	4.2	8.3 µg/mL (≈ 23.4 µM)	3.9	5 µg/mL (≈ 14.1 µM)	5 µg/mL (≈ 14.1 µM)	–
CC(C)C(=O)c1c(O)cc(O)c(Cc2ccccc2)c1O	> 50%	28 µg/mL (≈ 97.8 µM)	28.5 µg/mL (≈ 99.5 µM)	–	–	–	4.3	6.7 µg/mL (≈ 23.4 µM)	4.2	10 µg/mL (≈ 34.9 µM)	16.7 µg/mL (≈ 58.3 µM)	–
CC(C)C(=O)c1c(O)cc(O)c(C(=O)c2ccccc2)c1O	> 50%	23 µg/mL (≈ 76.6 µM)	42.5 µg/mL (≈ 142 µM)	–	–	–	4.3	10 µg/mL (≈ 33.3 µM)	2.3	8.3 µg/mL (≈ 27.6 µM)	10 µg/mL (≈ 33.3 µM)	–
CCCC(=O)c1c(O)cc(O)c(C(=O)c2ccccc2)c1O	> 50%	14.3 µg/mL (≈ 47.6 µM)	27 µg/mL (≈ 89.9 µM)	–	–	–	4	6.7 µg/mL (≈ 22.3 µM)	2.1	5 µg/mL (≈ 16.6 µM)	6.7 µg/mL (≈ 22.3 µM)	–
OC(Cn1cncn1)(Cn1cncn1)c1ccc(F)cc1F [FLUCONAZOLE]	–	–	–	–	–	–	–	6.3 µg/mL (≈ 20.6 µM)	–	25 µg/mL (≈ 81.6 µM)	12.5 µg/mL (≈ 40.8 µM)	–
CCCC(=O)c1c(O)cc(O)cc1O	< 50%	–	–	–	–	–	–	–	–	–	–	–
CCCC(=O)c1c(O)cc(O)c(C(=O)CCC)c1O	> 50%	14.5 µg/mL (≈ 54.5 µM)	24.5 µg/mL (≈ 92 µM)	–	–	–	11.7	2.1 µg/mL (≈ 7.89 µM)	6.9	1.5 µg/mL (≈ 5.63 µM)	2.5 µg/mL (≈ 9.39 µM)	–
CCOC(=O)COc1cc(O)c(C(=O)C(C)C)c(OCC(=O)OCC)c1	< 50%	–	–	–	–	–	–	–	–	–	–	–
